Measured values reported in ChEMBL document CHEMBL4689842, “EUbOPEN Chemogenomics Library wave 1” (2021).
Values joined by “and” are separate entries in the source; they are usually repeats but may differ in a detail not shown here. Identical values can stand only once.

Test system: Fibroblast
Assay: Multiplex assay against human fibroblast
Type: toxicity, cell-based
How it was run: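 Values for tubulin, mitochondrial-mass and membrane-permeability phenotypes are per cents of cells with healthy nuclei. These cells were identified by CellPathfinder machine-learning gating of live cells that had been stained at seeding with Hoechst33342, BioTracker Green Microtubule Cytoskeleton Dye, MitoTracker Red and Annexin V Alexa Fluor 680 and imaged on a CQ1 microscope at 37°C and 5% CO2 after compound addition. The gating first set Hoechst high-intensity objects apart from normal cells, then split normal cells into healthy, pyknosed or fragmented nuclei, and pyknosed cells into mitotic or apoptotic.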

[1] = 12 h, 1 µM, compound concentration 1 uM, replicate 1
[2] = 12 h, 1 µM, compound concentration 1 uM, replicate 2
[3] = 12 h, 10 µM, compound concentration 10 uM, replicate 1
[4] = 12 h, 10 µM, compound concentration 10 uM, replicate 2
[5] = 24 h, 1 µM, compound concentration 1 uM, replicate 1
[6] = 24 h, 1 µM, compound concentration 1 uM, replicate 2
[7] = 24 h, 10 µM, compound concentration 10 uM, replicate 1
[8] = 24 h, 10 µM, compound concentration 10 uM, replicate 2
[9] = 48 h, 1 µM, compound concentration 1 uM, replicate 1
[10] = 48 h, 1 µM, compound concentration 1 uM, replicate 2
[11] = 48 h, 10 µM, compound concentration 10 uM, replicate 1
[12] = 48 h, 10 µM, compound concentration 10 uM, replicate 2

## CS(=O)(=O)N1CCCC(NC(=O)[C@H](CCC2CCCCC2)NC(=O)c2ccc(CNC(=O)c3cnc4ccccn34)cc2)C1 (some centres undefined) [SR-302]
[1]
  Population Apoptotic (%): 63% [middle of 4 runs]
  Population Fragmented Nuclei (%): 16% and 17% and 20%
  Population Healthy Nuclei (%): 42% [middle of 4 runs]
  Population Hoechst High Intensity Objects (%): 15% [middle of 4 runs]
  Population Membrane Permeable-Phenotype (%): 31% and 23%
  Population Mitochondria Different-Phenotype (%): 10% [middle of 4 runs]
  Population Mitotic Cells (%): 42% [middle of 4 runs]
  Population Normal (%): 85% and 84% and 80% and 87%
  Population Pyknosed Nuclei (%): 55% and 40% and 41%
[2]
  Population Apoptotic (%): 40% and 33% and 20%
  Population Healthy Nuclei (%): 81% [middle of 4 runs]
  Population Membrane Permeable-Phenotype (%): 0% and 7% and 2%
  Population Mitochondria Different-Phenotype (%): 6% and 7% and 9%
  Population Mitotic Cells (%): 60% and 66% and 80%
  Population Normal (%): 75% and 93% and 83% and 97%
  Population Pyknosed Nuclei (%): 12% [middle of 4 runs]
  Total Cell Count: 84 and 98 and 59
[3]
  Population Apoptotic (%): 56% [middle of 4 runs]
  Population Fragmented Nuclei (%): 26% [middle of 4 runs]
  Population Healthy Nuclei (%): 20% and 32% and 52%
  Population Hoechst High Intensity Objects (%): 11% and 19% and 9%
  Population Membrane Permeable-Phenotype (%): 20% [middle of 4 runs]
  Population Mitotic Cells (%): 48% [middle of 4 runs]
  Population Normal (%): 88% and 80% and 91%
  Population Pyknosed Nuclei (%): 51% [middle of 4 runs]
  Population Tubulin-Different-Phenotype (%): 86% [middle of 4 runs]
  Total Cell Count: 137 [middle of 4 runs]
[4]
  Population Apoptotic (%): 71% [middle of 4 runs]
  Population Healthy Nuclei (%): 34% and 80% and 83%
  Population Membrane Permeable-Phenotype (%): 18% and 23% and 11%
  Population Normal (%): 66% and 92% and 93% and 96%
  Population Pyknosed Nuclei (%): 17% and 7% and 9%
  Population Tubulin-Different-Phenotype (%): 91% [middle of 4 runs]
  Total Cell Count: 77 [middle of 4 runs]
[5]
  Population Apoptotic (%): 72% [middle of 4 runs]
  Population Fragmented Nuclei (%): 25% [middle of 4 runs]
  Population Healthy Nuclei (%): 51% [middle of 4 runs]
  Population Hoechst High Intensity Objects (%): 17% [middle of 4 runs]
  Population Mitochondria Different-Phenotype (%): 7% [middle of 4 runs]
  Population Mitotic Cells (%): 40% [middle of 4 runs]
  Population Normal (%): 85% and 77% and 82% and 83%
  Population Pyknosed Nuclei (%): 28% [middle of 4 runs]
[6]
  Population Membrane Permeable-Phenotype (%): 0% and 5% and 1%
  Population Mitochondria Different-Phenotype (%): 6% and 8% and 4%
  Population Mitotic Cells (%): 66% [middle of 4 runs]
  Population Normal (%): 76% and 95%
  Total Cell Count: 97 [middle of 4 runs]
[7]
  Population Apoptotic (%): 57% [middle of 4 runs]
  Population Fragmented Nuclei (%): 24% [middle of 4 runs]
  Population Healthy Nuclei (%): 37% and 27% and 59%
  Population Hoechst High Intensity Objects (%): 10% [middle of 4 runs]
  Population Mitotic Cells (%): 51% [middle of 4 runs]
  Population Normal (%): 100% and 89% and 80% and 92%
  Population Pyknosed Nuclei (%): 51% [middle of 4 runs]
  Population Tubulin-Different-Phenotype (%): 82% [middle of 4 runs]
[8]
  Population Apoptotic (%): 55% [middle of 4 runs]
  Population Membrane Permeable-Phenotype (%): 16% [middle of 4 runs]
  Population Mitochondria Different-Phenotype (%): 75% [middle of 4 runs]
  Population Mitotic Cells (%): 45% [middle of 4 runs]
  Population Normal (%): 62% and 88% and 95% and 94%
  Population Pyknosed Nuclei (%): 24% and 15% and 13%
  Population Tubulin-Different-Phenotype (%): 72% [middle of 4 runs]
  Total Cell Count: 88 [middle of 4 runs]
[9]
  Population Apoptotic (%): 58% and 70% and 55%
  Population Fragmented Nuclei (%): 42% and 31% and 22%
  Population Healthy Nuclei (%): 40% and 46% and 52%
  Population Hoechst High Intensity Objects (%): 18% and 24% and 20%
  Population Membrane Permeable-Phenotype (%): 14% and 36% and 20%
  Population Mitochondria Different-Phenotype (%): 7% and 13% and 5%
  Population Mitotic Cells (%): 41% and 30% and 44%
  Population Normal (%): 81% and 75% and 79%
  Population Pyknosed Nuclei (%): 17% and 21% and 24%
  Population Tubulin-Different-Phenotype (%): 42% and 59% and 28%
  Total Cell Count: 86 and 62 and 93
[10]
  Population Fragmented Nuclei (%): 19% and 14% and 23%
  Population Healthy Nuclei (%): 79% and 82% and 72%
  Population Hoechst High Intensity Objects (%): 13% and 8% and 15%
  Population Membrane Permeable-Phenotype (%): 9% and 7%
  Population Mitochondria Different-Phenotype (%): 0% and 4%
  Population Normal (%): 86% and 91% and 84%
  Total Cell Count: 105 and 83 and 107
[11]
  Population Apoptotic (%): 53% and 87% and 50%
  Population Fragmented Nuclei (%): 31% and 64% and 30%
  Population Healthy Nuclei (%): 47% and 22% and 30%
  Population Hoechst High Intensity Objects (%): 27% and 36% and 28%
  Population Mitochondria Different-Phenotype (%): 33% and 50% and 53%
  Population Normal (%): 72% and 63% and 71%
  Population Tubulin-Different-Phenotype (%): 70% and 64% and 92%
  Total Cell Count: 87 and 97 and 118
[12]
  Population Apoptotic (%): 66% and 44%
  Population Fragmented Nuclei (%): 35% and 26% and 27%
  Population Healthy Nuclei (%): 60% and 65% and 62%
  Population Membrane Permeable-Phenotype (%): 7% and 5%
  Population Mitochondria Different-Phenotype (%): 37% and 45%
  Population Mitotic Cells (%): 33% and 55%
  Population Normal (%): 98% and 90%
  Population Pyknosed Nuclei (%): 4% and 7% and 10%
  Population Tubulin-Different-Phenotype (%): 91% and 93% and 96%
  Total Cell Count: 133 and 139
